Laboratory results: ChEMBL document CHEMBL4765426, “Design, synthesis and in vitro anti-influenza A virus evaluation of novel quinazoline derivatives containing S-acetamide and NH-acetamide moieties at C-4” (Eur J Med Chem, 2020)
pIC50: −log10 of the molar value.

What was measured:
[1] = Selectivity index, ratio of CC50 for human HEK293T cells to IC50 for Influenza A virus A/WSN/33(H1N1) infected in HEK293T-Gluc cells; format: toxicity, cell-based; conditions: read-out: Ratio CC50/IC50
Influenza A virus [2] = test: Antiviral activity against Influenza A virus A/PR/8/34 (H1N1) infected in HEK293T-Gluc cells pretreated for 2 hrs followed by viral infection and measured after 24 hrs by Gaussia luciferase reporter gene assay; format: functional, organism-based; conditions: A/Puerto Rico/8/1934(H1N1), HEK-293T
How it was run: (§1)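 Reporter cells were HEK293T cells stably transfected with pLenti6-Gluc, which constitutively expresses negative-strand Gaussia luciferase RNA that becomes positive-strand on IAV infection. Cells were infected with A/WSN/33 or A/PR/8/1934 (H1N1). Antiviral activity was read as Gluc signal, and IC50 values were derived. Ribavirin served as positive control.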

[3] = Cytotoxicity against human HEK293T cells assessed as reduction in cell viability after 48 hrs by CCK8 assay; format: cell-based, HEK-293T
[4] = Cytotoxicity against human A549 cells assessed as reduction in cell viability after 48 hrs by CCK8 assay; format: cell-based
Influenza A virus [5] = test: Antiviral activity against Influenza A virus A/WSN/33(H1N1) infected in HEK293T-Gluc cells pretreated for 2 hrs followed by viral infection and measured after 24 hrs by Gaussia luciferase reporter gene assay; format: functional, organism-based; conditions: A/WSN/1933(H1N1), HEK-293T; how it was run: as §1
Influenza A virus [6] = test: Antiviral activity against Influenza A virus A/WSN/33(H1N1) infected in HEK293T-Gluc cells assessed as inhibition of virus infection at 10 uM pretreated for 2 hrs followed by viral infection and measured after 24 hrs by Gaussia luciferase reporter gene assay; format: functional; conditions: A/WSN/1933(H1N1), HEK-293T, time 26 hrs
How it was run: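 A single-concentration screen at 10 μM was run against A/WSN/33 (H1N1) in HEK293T-Gluc reporter cells. These cells carry a stably transfected pLenti6-Gluc construct expressing negative-strand Gaussia luciferase RNA that is converted to positive strand upon infection. Inhibition ratio of infection was read from Gluc activity.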

SMILES | selectivity ratio [1] | pIC50 (Influenza A virus [2]) | CC50 at 48 h [3] | CC50 at 48 h [4] | pIC50 (Influenza A virus [5]) | inhibition at 10 µM (Influenza A virus [6])
O=C(CNc1nc(N2CCCC2)nc2ccccc12)Nc1cc(Cl)cc(Cl)c1 | 1.75 | 6.02 | 15.9 µM | 5.92 µM | 5.04 | –
NC(=O)c1ncn([C@@H]2O[C@H](CO)[C@@H](O)[C@H]2O)n1 [RIBAVIRIN] | > 6.51 | – | > 100 µM | – | – | –
O=C(CNc1nc(N2CCCC2)nc2ccccc12)NCc1ccco1 | > 2.54 | – | > 100 µM | – | 4.40 | –
O=C(CNc1nc(N2CCc3ccccc3C2)nc2ccccc12)NCc1ccccc1 | 4.3 | 6.92 | 29.4 µM | 12.8 µM | 5.16 | –
O=C(CNc1nc(N2CCc3ccccc3C2)nc2ccccc12)Nc1ccc2ccccc2c1 | > 29.1 | – | > 100 µM | – | 5.46 | –
O=C(CNc1nc(N2CCOCC2)nc2ccccc12)NCc1ccccc1 | > 26.1 | 5.22 | > 100 µM | > 100 µM | 5.42 | –
O=C(CNc1nc(N2CCc3ccccc3C2)nc2ccccc12)Nc1ccccc1 | 9.44 | 6.39 | 36.6 µM | 10.7 µM | 5.41 | 98.2%
CCOc1ccc(NC(=O)CSc2c[nH]c3ccc(Br)cc23)cc1 | 10.5 | 6.48 | 44 µM | 71.4 µM | 5.38 | 90.2%
